# TRPML3 agonist: agonists of human TRPML3 channel. Q8TDD5. HEK293 TRPML3-YFP, Fluo-8 calcium fluorescence; 100% = the carbachol control signal. activation, % at 3 µM. actives 0.29% (n = 220,000). AID 1448;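 active = activation above its plate's cutoff, the mean activation of the plate's test wells plus 3 SD, cut at about 12% in these data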;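 also: 0% = DMSO only wells and 100% = carbachol wells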
#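 system = HEK293 cells stably carrying human TRPML3-YFP | doses = one concentration, 3 µM nominal, 0.3% DMSO | timing = dye loading 1 h 37 °C then 30 min ambient, 125 s read | detection = Fluo-8 calcium dye fluorescence, ex 470-495, em 515-575 nm | benchmarks = high control carbachol 87 µM, low control DMSO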
# OXTR ag: activates the human oxytocin receptor. P30559. CHO-OTR cells, Fluo-8 calcium fluorescence; normalized: DMSO 0%, oxytocin 100%. activation, % at 3 µM. actives 0.32% (n = 320,000). AID 2435;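 active = activation above the mean of all tested compounds plus 3 SD, cutoff set per screening run, cut at about 20% in these data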;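 also: peak over basal fluorescence ratio from a 100 s FLIPR kinetic read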
# Target sequence (P30559 whole entry, looked up): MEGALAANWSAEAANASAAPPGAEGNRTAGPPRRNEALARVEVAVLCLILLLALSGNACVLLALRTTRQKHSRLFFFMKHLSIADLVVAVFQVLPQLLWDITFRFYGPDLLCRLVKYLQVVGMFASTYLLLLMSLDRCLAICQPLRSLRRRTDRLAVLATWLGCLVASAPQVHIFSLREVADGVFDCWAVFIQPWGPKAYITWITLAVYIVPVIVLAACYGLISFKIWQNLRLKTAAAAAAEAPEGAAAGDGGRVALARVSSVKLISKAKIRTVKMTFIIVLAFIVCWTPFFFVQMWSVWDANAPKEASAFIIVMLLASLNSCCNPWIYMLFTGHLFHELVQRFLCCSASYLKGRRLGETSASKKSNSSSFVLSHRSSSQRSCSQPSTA
# zfTRPN1 agonist: activates the zebrafish TRPN1 channel. HEK293 zebrafish TRPN1-YFP, Fluo-8 calcium fluorescence; 100% = response to 87 µM carbachol. activation, % at 3 µM. actives 0.18% (n = 220,000). AID 1424;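 active = activation above its plate's cutoff, the mean activation of test wells on that plate plus 3 SD, cut at about 19% in these data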;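 also: 0% = DMSO alone and 100% = 87 µM carbachol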
#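 Control set: carbachol 87 µM as high control, DMSO as low control; system: HEK293 stable line with zebrafish TRPN1-YFP; read-out: % activation versus carbachol response; detection: intracellular calcium fluorescence with Fluo-8; doses: single test compound dose, 3 µM nominal, 0.3% DMSO; schedule: dye 1 h 37 °C plus 30 min RT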
# OXTR potentiate: potentiates the human oxytocin receptor response; P30559; CHO-OTR cells, Fluo-8 calcium fluorescence, potentiator mode; 0% = oxytocin EC15, 100% = EC100; activation, % at 3 µM; actives 0.061% (n = 320,000);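 active = activation above that plate's cutoff, the mean activation of tested compounds plus 3 SD, cut at about 6.6% in these data, passing the limit was not always enough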;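 also: 100% uses oxytocin at 75 nM as the full agonist control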
#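 Assay system: CHO cell line stably expressing human OTR | Also added: Oxytocin at about EC15, sub-maximal agonist stimulus | Times: Compound 6 min at room temperature before oxytocin, 100 s read | Measured by: Fluo-8 intracellular calcium fluorescence, ex 470-495, em 515-575 nm | Controls: EC15 oxytocin alone as 0%, 75 nM oxytocin as 100%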
# V1aR counter: counter-screen for oxytocin receptor agonists: human V1a receptor agonists; P37288; CHO-V1R cells, Fluo-8 calcium fluorescence, agonist mode; 0% DMSO, 100% 3 nM vasopressin; activation, % at 3 µM; actives 0.25% (n = 320,000);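 active = activation above the mean activation of all tested compounds plus 3 SD, per screening run, cut at about 20% in these data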;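 also: signal is peak over basal fluorescence ratio across a 100 second FLIPR read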
# OXTR ag confirm: confirmation of human oxytocin receptor agonists; shares compounds with OXTR ag; AID 434963; activation, % at 3 µM; CHO-OTR cells, Fluo-8 calcium fluorescence, agonist; actives 20% (n = 390);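 active = mean activation above about 20% derived from the earlier single-dose screen, limit read from the data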;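 also: peak over minimum fluorescence ratio per well during a 100 second FLIPR read; 0% = DMSO alone and 100% = oxytocin high control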
# V1R ag counter 3x: activates V1a receptor in oxytocin agonist counter-screen; AID 434991; shares compounds with OXTR ag; activation, % at 3 µM; CHO-V1R cells, Fluo-8 calcium fluorescence; actives 10% (n = 390);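 active = mean activation over triplicate exceeds the hit threshold set in the earlier primary screen, cut at about 20% in these data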;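 also: peak over basal fluorescence ratio within a 100 second read; 0% = DMSO alone and 100% = 3 nM vasopressin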
# * = called active by the depositor; / = not tested or not shown. An excerpt weighted towards active compounds, which were near 0.55% of everything screened.
SMILES,TRPML3 agonist,OXTR ag,zfTRPN1 agonist,OXTR potentiate,V1aR counter,OXTR ag confirm,V1R ag counter 3x
O=C1N(Cc2cccc(Cl)c2)C[C@@H]2C[C@@H](c3c[nH]c4ccccc34)N3CCC[C@@]123,1.3,0.9,2.1,-10.0,0.7,/,/
Cc1cc(C)c2c(=O)n(CC(=O)Nc3cccc(Cl)c3C)sc2n1,10.9,41.6*,21.4*,-9.9,18.5,20.0*,21.0*
CN1CCN(C(=S)c2ccc(OCC(=O)Nc3cccc(C(F)(F)F)c3)cc2)CC1,2.3,20.3*,5.6,-32.4,13.1,8.8,8.2
Cc1c(NC(=O)C(C)c2ccc(CC(C)C)cc2)c(=O)n(-c2ccccc2)n1C (stereo not drawn),0.2,-2.0,0.2,-19.5,0.0,/,/
CC1CCN(C(=O)CNC(=O)c2ccc(Br)o2)CC1,/,1.4,/,1.5,1.7,/,/
COc1ccc(CCNC(=O)CCCN2C(=O)C(c3ccccc3)Oc3cccnc32)cc1OC (stereo not drawn),/,25.4*,/,-6.6,3.6,-0.3,-0.1
OC(CNC1CCCc2ccccc21)COc1ccc2ccccc2c1 (stereo not drawn),0.0,10.8,1.1,-16.1,6.9,/,/
CC(C)CNC(=O)C(=O)NCC1OCCCN1S(=O)(=O)c1cccs1 (stereo not drawn),/,-0.7,/,-1.1,-1.2,/,/
Cc1onc(-c2ccccc2)c1C(=O)Nc1ncc([N+](=O)[O-])s1,/,20.6*,/,-13.7,9.6,15.8,11.8
Cc1cc(C)c2c(=O)n(CC(=O)Nc3ccc(Br)c(C)c3)sc2n1,5.7,37.4*,3.7,-11.8,20.1,10.4,6.6
Cn1cccc1C(=O)NC(=O)COC(=O)CNC(=O)CNC(=O)c1ccc(Cl)cc1Cl,-0.4,-2.1,-0.9,-20.6,0.5,/,/
CCCCn1c(N)c(N(CC(C)C)C(=O)c2ccc(-c3ccc(Cl)cc3)o2)c(=O)[nH]c1=O,/,-2.8,/,-6.3,-1.9,/,/
CO/N=C/c1ccc(N2CCN(C(=O)c3ccc(Cl)cc3Cl)CC2)c([N+](=O)[O-])c1,6.1,27.1*,15.7,-12.0,16.8,14.6,16.6
COc1ccc(N2CCN(C(=O)c3c(-c4c(F)cccc4Cl)noc3C)CC2)cc1,/,1.3,/,-2.5,1.1,/,/
COCCNC(=S)N/N=C/c1ccc(N2CCOCC2)cc1,1.0,-0.5,0.2,-12.2,0.7,/,/
Cc1cccc(NC(=O)C2(c3ccc([N+](=O)[O-])cc3)CCCC2)c1,2.1,22.1*,8.0,-24.6,17.4,7.4,3.3
CCCSc1nc(C)cc(C)c1S(=O)(=O)c1ccccc1C,4.2,-1.4,-0.9,-17.2,0.8,/,/
Cc1ccc(C(=O)NNC(=O)c2cccc(C)c2)cc1,0.9,-0.1,1.5,-1.6,1.3,/,/
CC(C)(C)N(NC(=O)Nc1ccc(Cl)c(Cl)c1)C(=O)c1ccccc1,3.3,20.4*,8.2,-26.6,8.3,10.0,10.5
O=C1CSc2ccc(C(=O)Nc3cccc(S(=O)(=O)Nc4ccc(Br)cc4)c3)cc2N1,0.4,-0.8,0.7,-11.3,2.0,/,/
Cc1ccc(S(=O)(=O)N2CCC[C@H]2C(=O)NCc2ccccc2Cl)cc1,/,-0.1,/,-3.2,1.8,/,/
CC(NCC(O)COc1ccc2ccccc2c1)c1ccccc1 (stereo not drawn),/,21.9*,/,-17.9,13.3,10.1,7.4
O=C1/C(=C/c2ccccc2)N=C(N2CCOCC2)N1c1cccc(Cl)c1,-0.6,25.7*,-1.8,-10.3,6.8,9.6,6.9
Cc1csc(SCC(=O)Nc2cc([N+](=O)[O-])ccc2F)n1,/,-0.7,/,0.6,7.5,/,/
O=C(CCc1ccccc1)NNC(=S)NC(=O)c1ccccc1,0.8,2.8,-0.9,-6.4,0.8,/,/
SMILES,TRPML3 agonist,OXTR ag,zfTRPN1 agonist,OXTR potentiate,V1aR counter,OXTR ag confirm,V1R ag counter 3x
CC(C)c1c(C(=O)N/N=C/c2cccs2)nnn1-c1nonc1N,/,19.7*,/,-7.6,14.3,8.4,9.5
CC[C@]12c3[nH]c4ccccc4c3CCN1C(=O)C(CC(=O)NCCCN(C)C)C[C@@H]2C(=O)N1CCN(C(=O)c2ccco2)CC1 (stereo partly drawn),/,0.3,/,0.1,1.4,/,/
CCN(CC(=O)NC1CCS(=O)(=O)C1)C(C)C(=O)Nc1ccc(F)cc1 (stereo not drawn),/,-0.1,/,0.8,-0.6,/,/
CCOc1ccc(NC(=O)C(C)Oc2ccc(C#N)cc2)cc1S(=O)(=O)N1CCCC1 (stereo not drawn),/,19.6*,/,-9.9,8.7,15.5,7.5
Cc1ccsc1/C=N/NC(=O)c1nnn(-c2nonc2N)c1C(C)C,/,21.7*,/,-13.5,4.8,-0.2,0.9
O=C(NC1CCCC1)C(c1cccs1)N(CC1CCCO1)C(=O)Cc1cccs1 (stereo not drawn),-0.4,19.9*,1.2,-13.2,-0.6,-0.9,1.3
COc1cccc2c1C(=O)c1c(O)c3c(c(O)c1C2=O)C[C@@](O)(C(=O)CO)C[C@@H]3O[C@H]1C[C@H](N)[C@@H](O)[C@H](C)O1,/,22.8*,/,-11.6,17.7,11.1,19.8
COc1ccc(NS(=O)(=O)c2ccc(N3CCOCC3)c(N)c2)cc1,/,20.4*,/,-9.4,12.0,11.0,10.5
CCOC(=O)/C(C#N)=C/Nc1ccccc1NS(=O)(=O)c1cccc(C(C)=O)c1,0.1,49.8*,0.3,-1.1,1.6,0.7,1.0
COC1=CC(=Cc2c(N)n3nc(CC(=O)N4CCOCC4)sc3nc2=O)C=C(OC)C1=O,/,20.5*,/,-0.2,7.9,55.2*,96.9*
Cc1ccc(-c2csc(NC(=O)C3CCN(S(=O)(=O)c4cccs4)CC3)n2)cc1,4.1,6.5,3.2,-3.8,5.3,/,/
C=CCn1c(SCCCC)nc(O)cc1=O,0.4,33.3*,1.4,-9.2,2.6,0.8,0.1
C/C(=N/O)c1cc(C(C)(C)C)c(O)c(C(C)(C)C)c1,-0.3,20.6*,-0.7,-11.8,9.5,-1.2,2.9
CCC1(c2ccccc2)NC(=O)N(CC(=O)Nc2cccnc2Cl)C1=O (stereo not drawn),/,4.3,/,-3.1,1.5,/,/
O=Cc1[nH]c2ccccc2c1N(C(=O)CCl)c1ccc([N+](=O)[O-])cc1,2.8,21.1*,5.4,-17.6,11.2,15.8,10.7
Cc1cccc(N2CCN(C(=O)CCc3nc4ccccc4c(=O)[nH]3)CC2)c1C,/,-1.1,/,-5.3,-1.2,/,/
COc1cc(OC)c(OC)cc1CCC(C)NCCC(c1ccccc1)c1ccccc1 (stereo not drawn),/,21.7*,/,-24.1,18.1,7.0,10.4
